Results as given in ChEMBL document CHEMBL1138839, “Antitumor Agents. 239. Isolation, structure elucidation, total synthesis, and anti-breast cancer activity of neo-tanshinlactone from Salvia miltiorrhiza” (2004).
Values after ≈ are worked out from the molar mass of the structure shown.

Assays:
MDA-MB-231 [1] = assay: Dose required for reduction in cell growth of human breast cancer MDA-MB-231 cell line; assay type: functional; settings: read-out: ED50 (the source's name)
Method in brief: (§1)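 Freshly trypsinized cells in RPMI-1640 (25 mM HEPES, 0.25% sodium bicarbonate, 10% FBS, 100 μg/mL kanamycin) were seeded at 1500-7500 cells/well and dosed from DMSO-diluted stock. After 3 days they were fixed with cold 50% TCA, stained with 0.4% SRB, and read at 562 nm after dye solubilization. ED50 (50% growth reduction) is the mean of ≥3 independent determinations.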

MCF7 [2] = assay: Dose required for reduction in cell growth of human breast cancer MCF-7 cell line; assay type: functional; settings: read-out: ED50 (the source's name); method in brief: as §1
PC-3 = assay: Dose required for reduction in cell growth of human prostate cancer PC-3 cell line; assay type: functional; settings: read-out: ED50 (the source's name)
KB [3] = assay: Dose required for reduction in cell growth of vincristine-resistant human nasopharyngeal carcinoma KB cell line; assay type: functional; settings: read-out: ED50 (the source's name)
SK-BR-3 = assay: Dose required for reduction in cell growth of estrogen negative human breast cancer SK-BR-3 cell line(ER-); assay type: functional; settings: read-out: ED50 (the source's name)
LNCaP [4] = assay: Dose required for reduction in cell growth of human AR-dependent prostate cancer LN-CaP cell line; assay type: functional; settings: read-out: ED50 (the source's name)
ZR-75-1 = assay: Dose required for reduction in cell growth of estrogen positive human breast cancer ZR-75-1 cell line (ER+); assay type: functional; settings: read-out: ED50 (the source's name)
MCF7 [5] = assay: Dose required for reduction in cell growth of estrogen positive human breast cancer MCF-7 cell line (ER+); assay type: functional; settings: read-out: ED50 (the source's name)
MDA-MB-231 [6] = assay: cells; assay type: functional; settings: Homo sapiens, MDA-MB-231, read-out: ED50
A-431 [7] = assay: Effective dose for reduction in cell growth of human skin cancer A431 cell line; settings: A-431, read-out: ED50
SW-620 [8] = assay: Dose required for reduction in cell growth of human colon cancer SW620 cell line; assay type: functional; settings: read-out: ED50 (the source's name)
cells = assay type: functional; settings: Homo sapiens; read-out: ED50 (the source's name)
KB [9] = assay: Dose required for reduction in cell growth of human nasopharyngeal carcinoma KB cell line; assay type: functional; settings: read-out: ED50 (the source's name)
A549 [10] = assay: Dose required for reduction in human lung cancer A549 cell proliferation; assay type: functional; settings: read-out: ED50 (the source's name); method in brief: as §1
MCF7 [11] = assay: Percent inhibition of cell growth in human breast cancer MCF-7 cell line; assay type: functional
KB [12] = assay: Percent inhibition of cell growth in human nasopharyngeal carcinoma KB cell line; assay type: functional
A-431 [13] = assay: Effective concentration required for 50% reduction in cell growth of human skin cancer A431 cell line; assay type: functional; settings: read-out: ED50 (the source's name); method in brief: as §1
MDA-MB-231 [14] = assay: Percent inhibition of cell growth in human breast cancer MDA-MB-231 cell line; assay type: functional
SW-620 [15] = assay: Percent inhibition of cell growth in human colon cancer SW620 cell line; assay type: functional
LNCaP [16] = assay: Percent inhibition of cell growth in human AR-dependent prostate cancer LN-CaP cell line; value ranges from 28-36; assay type: functional
A549 [17] = assay: Percent inhibition of cell growth in human lung cancer A549 cell line; assay type: functional
A-431 [18] = assay: Percent inhibition of human skin cancer A431 cell proliferation; assay type: functional
KB [19] = assay: Percent inhibition of cell growth in vincristine-resistant human nasopharyngeal carcinoma KB cell line; assay type: functional

SMILES	EC50 (MDA-MB-231 [1])	EC50 (MCF7 [2])	EC50 (PC-3)	EC50 (KB [3])	EC50 (SK-BR-3)	EC50 (LNCaP [4])	EC50 (ZR-75-1)	EC50 (MCF7 [5])	EC50 (MDA-MB-231 [6])	EC50 (SW-620 [8])	EC50 (cells)	EC50 (KB [9])	further results
Cc1coc2c1C(=O)C(=O)c1c-2ccc2c1CCCC2(C)C [TANSHINONE IIA]	0.7 µg/mL (≈ 2.38 µM)	0.38 µg/mL (≈ 1.29 µM)	–	–	–	–	–	–	–	–	–	–	–
CC/C(=C(\c1ccccc1)c1ccc(OCCN(C)C)cc1)c1ccccc1.O=C(O)CC(O)(CC(=O)O)C(=O)O [TAMOXIFEN CITRATE]	–	–	10 µg/mL	9 µg/mL	5 µg/mL	6 µg/mL	5 µg/mL	5 µg/mL	> 8 µg/mL	4 µg/mL	9 µg/mL	9 µg/mL	EC50 (A-431 [7]): 7 µg/mL
C[C@H]1COC2=C1C(=O)C(=O)c1c2ccc2c1CCCC2(C)C [CRYPTOTANSHINONE]	0.16 µg/mL (≈ 0.54 µM)	0.41 µg/mL (≈ 1.38 µM)	–	–	–	–	–	–	–	–	–	–	–
Cc1coc2c1C(=O)C(=O)c1c-2ccc2c(C)cccc12 [TANSHINONE I]	0.75 µg/mL (≈ 2.71 µM)	0.82 µg/mL (≈ 2.97 µM)	–	–	–	–	–	–	–	–	–	–	–
Cc1cccc2c1ccc1c3occ(C)c3c(=O)oc21	> 20 µg/mL	< 2.5 µg/mL	10 µg/mL (≈ 37.8 µM)	> 10 µg/mL	0.2 µg/mL (≈ 0.757 µM)	> 10 µg/mL	0.3 µg/mL (≈ 1.14 µM)	0.6 µg/mL (≈ 2.27 µM)	> 10 µg/mL	> 10 µg/mL	16 µg/mL (≈ 60.5 µM)	> 10 µg/mL	EC50 (A549 [10]): > 20 µg/mL; Inhibition (MCF7 [11]): 57%; Inhibition (KB [12]): 18%; EC50 (A-431 [13]): > 10 µg/mL; Inhibition (MDA-MB-231 [14]): 17%; Inhibition (SW-620 [15]): 22%; Inhibition (LNCaP [16]): 36%; Inhibition (A549 [17]): 10%; Inhibition (A-431 [18]): 35%; Inhibition (KB [19]): 9%
